LYPLA1 inh – blocks human lysophospholipase 1, a PME1 counter-screen; recombinant LYPLA1, FP-Rh probe fluorescence polarization; inhibition, % at 5.9 µM; actives 0.16% (n = 320,000); O75608;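 active means inhibition above the mean of all tested compounds plus 3 SD, set per campaign, cut at about 14% in these data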;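 further: inhibitors block serine hydrolase probe labeling of LYPLA1 so polarization falls; 0% = enzyme with DMSO and 100% = wells lacking LYPLA1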
Target sequence (O75608 whole entry, looked up): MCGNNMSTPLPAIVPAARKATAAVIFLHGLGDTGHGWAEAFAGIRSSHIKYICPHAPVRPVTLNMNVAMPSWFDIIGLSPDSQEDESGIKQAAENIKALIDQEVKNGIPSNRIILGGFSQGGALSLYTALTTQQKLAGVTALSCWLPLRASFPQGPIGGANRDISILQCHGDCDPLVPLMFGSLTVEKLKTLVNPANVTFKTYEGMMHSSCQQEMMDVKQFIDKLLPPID
proCasp3 act – activates human procaspase-3; recombinant procaspase-3 D3A, Ac-DEVD-pNA absorbance 405 nm; activation, % at 8.5 µM; actives 0.11% (n = 330,000); AID 463141;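 active means activation above the mean of all tested compounds plus 3 SD, cut at about 21% in these data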;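 further: 0% = DMSO alone and 100% = DMSO wells spiked with extra 5 µM PC-3 D3A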
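Assay system: Procaspase-3 D3A mutant, all three cleavage aspartates alanine. Buffer or medium: Zinc-free HEPES saline buffer with Triton X-100. Times: 1 h compound preincubation, 2 h substrate hydrolysis at 25 °C. Measured by: 405 nm absorbance of p-nitroaniline, reads at 0 and 120 min. Read-out basis: percent activation relative to control range. Replicates: singlicate.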
procasp7 counter – counter-screen: procaspase-7 (human) activation; recombinant procaspase-7, Ac-DEVD-pNA absorbance 405 nm; D23A/D198A/D206A triple mutant, cannot self-cleave; scale: DMSO 0, 5 µM enzyme 100; actives 0.093% (n = 330,000); AID 463210; activation, % at 8.5 µM;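 active means percent activation above the screen-wide mean plus 3 SD, cut at about 25% in these data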
Target sequence (P55210 whole entry D23A/D198A/D206A): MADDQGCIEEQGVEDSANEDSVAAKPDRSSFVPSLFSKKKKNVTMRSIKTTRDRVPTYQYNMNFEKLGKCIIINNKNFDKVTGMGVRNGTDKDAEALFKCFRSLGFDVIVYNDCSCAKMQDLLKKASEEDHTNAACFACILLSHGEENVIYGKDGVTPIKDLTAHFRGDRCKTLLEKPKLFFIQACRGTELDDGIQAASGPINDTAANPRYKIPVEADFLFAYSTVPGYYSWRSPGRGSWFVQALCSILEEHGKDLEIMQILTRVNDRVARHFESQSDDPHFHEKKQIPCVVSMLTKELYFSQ
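Assay system – Uncleavable procaspase-7 mutant enzyme · Quantity – 2 µM procaspase-7 mutant as dispensed · Times – 1 h preincubation, 2 h reaction · Dosing – single nominal 8.5 µM compound dose, 0.8% DMSO final · Buffer or medium – Zinc-free 50 mM HEPES buffer, pH 7.4, with NaCl and Triton X-100 · Detection – Epi-absorbance of released pNA at 405 nm, two timepoints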
PREPL inhibitor – inhibits the human prolyl oligopeptidase-like enzyme. recombinant PREPL, fluorescence polarization activity-based probe. inhibition, % at 5.96 µM. AID 2751. actives 0.68% (n = 320,000);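 further: 0% = enzyme with DMSO and 100% = wells lacking enzyme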
LYPLA2 inh – blocks human lysophospholipase 2, a PME1 counter-screen; actives 0.38% (n = 320,000); inhibition, % at 5.9 µM; AID 2177; O95372; recombinant LYPLA2, FP-Rh probe fluorescence polarization;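 active means inhibition above the screen-wide mean plus 3 SD, limit set per campaign, cut at about 26% in these data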;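 further: 0% = LYPLA2 with DMSO and 100% = wells lacking LYPLA2 enzyme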
PREPL inh cf – human PREPL inhibition, confirmation; shares compounds with PREPL inhibitor; recombinant PREPL, fluorescence polarization activity probe; inhibition, % at 5.96 µM; actives 67% (n = 2,000);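 further: 0% = protein with DMSO and 100% = wells lacking protein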
* marks the source's active call; other numbers are inactive results; . = no result shown; ! = not confirmed by another sample. Shown are actives, neighbours in structure and some others; about 1% of the full set was active somewhere. Unless noted, no stated cut-off is given here; in the data, active means inhibition above about 43%; inactive means the rest.

SMILES | LYPLA1 inh | proCasp3 act | procasp7 counter | PREPL inhibitor | LYPLA2 inh | PREPL inh cf
CCOc1ccc(NC(=O)CN2C(=O)COc3ccc(Cl)cc32)cc1 | 0 | -3 | 0 | 9 | -2 | .
O=C(OCC(=O)N1CCCCCC1)c1ccc(Cl)c(S(=O)(=O)N2CCCC2)c1 | -2 | -4 | 7 | 9 | 4 | .
CCN(CC)CCCC(C)NC(=O)c1c(NC(=O)c2ccccc2)sc2c1CCCC2 (stereo not given) | -5 | -1 | 0 | 46* | 3 | 40
N#Cc1cc(C#N)c(SCC(=O)N2CC(=O)Nc3ccccc32)nc1N | -5 | -16 | -17 | 46* | -5 | 38
COc1cc(OC)cc(C(=O)N2CCCC(c3nc(-c4ccc(C)o4)no3)C2)c1 (stereo not given) | 0 | 2 | -1 | 1 | 0 | .
Cc1c(CCOC(=O)c2cc([N+](=O)[O-])cc([N+](=O)[O-])c2)sc[n+]1CC(=O)c1ccccc1 | 4 | -3 | 0 | 56* | 7 | 50*
CCc1cccc(NC(=S)N2CCC(c3ccccc3)C2)c1 (stereo not given) | 1 | 3 | -4 | -6 | 0 | .
COc1cc(/C=N\NC(=O)c2ccc(-c3ccccc3)cc2)cc(Br)c1O | -3 | -16 | -15 | 43* | 0 | 41
Nc1c(N(CCC2=CCCCC2)C(=O)c2ccccc2F)c(=O)[nH]c(=O)n1Cc1ccccc1 | 1 | 7 | 1 | 69* | -8 | 15
O=C(O)c1cc(S(=O)(=O)N2CCCCCC2)ccc1Cl | -3 | -3 | -5 | 0 | -8 | .
Cc1c(CCOC(=O)C23CC4CC(CC(C)(C4)C2)C3)sc[n+]1CC(=O)c1ccccc1 | 0 | 6 | 2 | 48* | 2 | 44*
COc1ccc(C2CC(c3cccc(OC)c3)n3nc(N)nc3N2)cc1 (stereo not given) | 1 | 1 | -9 | 46* | 0 | 52*
CCOC(=O)N1CCN(C(=O)CCN2C(=O)c3ccccc3S2(=O)=O)CC1 | 0 | 5 | 6 | 3 | 0 | .
O=C1N[C@@H](Cc2ccccc2)COC(=O)[C@@H](Cc2ccc(F)cc2)CC/C=C/C[C@@H]1CC(=O)N(CCO)Cc1ccccc1 | . | 9 | 4 | 44* | . | 43*
Cc1nnc(SCC(=O)c2ccc([N+](=O)[O-])cc2)s1 | 3 | 6 | 13 | 23 | 11 | .
CCCc1cc(=O)oc2cc(OCc3cc(OC)c(OC)c(OC)c3)c(Cl)cc12 | 4 | 6 | 0 | -5 | 2 | .
COc1ccc(C(=O)Nc2ccc3nc(N4CCN(C)CC4)cc(C)c3c2)c(OC)c1 | 0 | -1 | -13 | 48* | 2 | 43
C#CCOCCOCCOCCNc1nc(N2CCN(C(=O)[C@H](Cc3ccc(O)cc3)n3cc([C@@H](N)C(C)CC)nn3)CC2)nc(N2CCN(C(=O)[C@H](Cc3cc4ccccc4[nH]3)n3cc([C@@H](N)Cc4ccc(O)cc4)nn3)CC2)n1 (stereo not given in full) | -3 | -6 | -11 | 53* | 6 | 48*
O=C1N[C@@H](c2ccccc2)COC(=O)[C@@H](Cc2ccc(F)cc2)C/C=C\C[C@@H]1CC(=O)N(CCO)Cc1ccccc1 | . | -5 | 11 | 52* | . | 41
COc1ccc(N/C=C2/CCCCC2=O)cc1 | -1 | 3 | -4 | 7 | 3 | .
CC(CO)Nc1nc(SCc2ccccc2)nc2sc3c(c12)CCC3 (stereo not given) | -7 | -5 | -7 | 44* | -5 | 41
CN(C)c1ccc(C(O)P(=O)(OCc2ccccc2)c2ccc(N(C)C)cc2)cc1 (stereo not given) | 1 | -2 | 2 | 51* | -3 | 53*
O=C(CCCn1c(=O)[nH]c2ccsc2c1=O)N1CCCCC1 | 3 | 2 | 7 | -3 | 2 | .
CCOc1ccc(NC(=O)CN(C)C(=O)CN2C(=O)C3CC=CCC3C2=O)cc1OCC (stereo not given) | -1 | -7 | -2 | 0 | -4 | .
Clc1ccc(-c2csc(=Nc3cccnc3)n2CCCn2ccnc2)cc1Cl | 2 | -2 | 5 | 56* | 3 | 58*
SMILES | LYPLA1 inh | proCasp3 act | procasp7 counter | PREPL inhibitor | LYPLA2 inh | PREPL inh cf
O=c1cc(-c2ccc(O)c(O)c2)oc2cc(O[C@@H]3O[C@H](CO)[C@@H](O)[C@H](O)[C@H]3O)cc(O)c12 | . | 3 | -1 | 73* | . | 60*
COc1cccc(OC)c1C(=O)Nc1ccc(N2CCN(C(=O)c3cccs3)CC2)cc1 | 2 | 4 | 1 | 9 | 0 | .
CC(=O)CCC(=O)N1CCCC(CNC(=O)c2ccc(-c3ccccc3)cc2)C1 (stereo not given) | 0 | -1 | 3 | 43* | 2 | 35
CCCc1ccc(-c2cc(C(=O)NC3=NCCS3)c3ccccc3n2)cc1 | -4 | 4 | -4 | -1 | -4 | .
COc1ccc(-c2cc(C(=O)Nc3c(C)nn(Cc4ccccc4)c3C)no2)cc1 | 0 | 0 | -1 | 13 | 7 | .
O=C(CN1CCOCC1)c1c[nH]c2ccccc12 | 5 | 14 | 7 | 0 | 5 | .
Cc1ccsc1C(=O)Nc1ccc(F)c([N+](=O)[O-])c1 | 2 | -5 | -1 | 45* | 6 | 38
Cc1ccc(CSc2ccc3nnc(-c4ccccn4)n3n2)cc1 | -4 | 8 | 3 | 50* | 4 | 39
COc1cccc(CN2CCN(C(=O)c3cc(-c4cccnc4)nc4ccc(C)cc34)CC2)c1 | 0 | 5 | -4 | -21 | -1 | .
CCOC(=O)C1(CCOc2ccccc2)CCN(Cc2cccc(OC)c2)CC1 | -3 | 6 | 3 | -63 | -1 | .
Cc1cc(N2CCN(C)CC2)nc2ccc(NC(=S)N3CCN(c4cccc(Cl)c4)CC3)cc12 | -2 | -4 | -1 | 47* | 5 | 33
CCN1CCN(c2cc(C)c3cc(NC(=O)c4ccc5c(c4)OCO5)ccc3n2)CC1 | 3 | 0 | -1 | 44* | 6 | 20
COC(=O)CCC(=O)OC1(C)C(=O)C2=CN(C(CO)CO)C(c3ccc(OC)cc3)=CC2=C(Br)C1=O (stereo not given) | 0 | 5 | -8 | 58* | -2 | 40
Nc1cc(N)cc(-c2nc3ccccc3o2)c1 | 2 | 0 | -1 | 55* | 7 | 34
COCCn1c(-c2ccc(Br)cc2)csc1=Nc1cccnc1 | 3 | -4 | 4 | 48* | -2 | 50*
Cc1nc2ccccc2c(=O)n1/N=C/c1ccc(O)c(O)c1O | -7 | -2 | -9 | 45* | -11 | 38
CCOC(=O)/C(=N\Nc1ccccc1Cl)N1CCN(C)CC1 | -3 | -7 | -11 | 20 | -11 | .
O=C(OCC(=O)N1CCN(c2ccc(F)cc2)CC1)c1cnc2ccccc2n1 | . | 2 | 2 | 49* | . | 31
CNc1oc(-c2ccccc2Cl)nc1P(=O)(c1ccccc1)c1ccccc1 | 7 | -5 | 0 | 44* | 5 | 55*
CCOC(=O)C1(CCOc2ccccc2)CCN(Cc2cc(OC)ccc2OC)CC1 | 4 | -4 | 3 | 50* | 3 | 39
COCCCn1c(SCCc2ccccc2)nc2cc(OC)c(OC)cc2c1=N | -13 | -6 | -9 | 46* | -17 | 42
O=C(O)c1cc(NN=Nc2cccc(S(=O)(=O)O)c2)cc([N+](=O)[O-])c1 | 2 | -7 | -5 | 4 | 3 | .
